# Results reported in ChEMBL document CHEMBL1132613 (J Med Chem, 1999).
# Key:
# [1] = biological target: T1, 5-hydroxytryptamine receptor 2C (Homo sapiens, UniProt P28335); experiment: Compound was tested for the displacement of [125I]DOI from cloned human 5-hydroxytryptamine 2C receptor
# T1 sequence (P28335 whole entry): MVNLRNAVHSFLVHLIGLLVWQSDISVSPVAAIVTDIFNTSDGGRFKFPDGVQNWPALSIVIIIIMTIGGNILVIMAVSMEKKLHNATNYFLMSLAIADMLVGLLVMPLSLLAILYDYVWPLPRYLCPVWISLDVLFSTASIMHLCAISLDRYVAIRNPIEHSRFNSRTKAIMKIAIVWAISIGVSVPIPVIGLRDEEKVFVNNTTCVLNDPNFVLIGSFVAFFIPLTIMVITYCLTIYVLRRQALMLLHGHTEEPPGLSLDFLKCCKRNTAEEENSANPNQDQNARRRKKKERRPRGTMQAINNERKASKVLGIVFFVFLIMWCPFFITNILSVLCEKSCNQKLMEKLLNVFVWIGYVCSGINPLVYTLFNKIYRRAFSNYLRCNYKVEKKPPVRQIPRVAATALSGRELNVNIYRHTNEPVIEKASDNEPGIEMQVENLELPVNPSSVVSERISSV
# In short: (§1)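 Membranes from AV12 hamster fibroblasts stably expressing human 5-HT2A or 5-HT2C. [125I]DOI was about 0.07–0.15 nM final. Buffer was 50 mM Tris-HCl pH 7.4 with 10 μM pargyline, 9.75 mM MgCl2, 0.5 mM Na2-EDTA and 0.1% Na ascorbate. Incubation was 30 min at 37 °C with about 40 μg protein (2A) or 30 μg (2C). Nonspecific binding used 1 μM ketanserin (2A) or 10 μM mianserin (2C). Read by gamma counting; sigmoid nonlinear regression.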
# Rattus norvegicus [2] = experiment: Percentage of animals emitting >80% of lever presses in LSD trained rats at a compound dose of 25.3 uM/Kg; type: functional
# In short: (§2)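 Male Sprague–Dawley rats (200–220 g) in a two-lever, FR50 food-reinforced task. Rats were trained to discriminate saline from LSD tartrate (0.08 mg/kg), DOI HCl (0.4 mg/kg) or LY293284 (0.025 mg/kg) in 15-min sessions. %SDL is the share of rats making over 80% of presses on the drug lever. %D is the share failing to make 50 presses within 15 min. ED50 by Litchfield–Wilcoxon log-probit.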
# Rattus norvegicus [3] = experiment: Percentage of animals failing to emit 50 lever presses within 15 min in DOI trained rats at a compound dose of 16 mg/kg; type: functional; in short: as §2
# Rattus norvegicus [4] = experiment: Percentage of animals failing to emit 50 lever presses within 15 min in […] trained rats at a compound dose of 4 mg/kg; type: functional
# In short: (§3)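 Two-lever drug discrimination in male Sprague–Dawley rats (200–220 g at start), trained against saline on LSD tartrate (0.08 mg/kg), DOI HCl (0.4 mg/kg) or LY293284 (0.025 mg/kg). FR50 food-pellet reinforcement, levers counterbalanced, 15-min sessions at 22–24 °C. %D is the share of tested rats not completing 50 lever presses within 15 min.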
# Rattus norvegicus [5] = experiment: Percentage of animals emitting >80% of lever presses in DOI trained rats at a compound dose of 50.6 uM/Kg; type: functional; in short: as §2
# Rattus norvegicus [6] = experiment: Percentage of animals failing to emit 50 lever presses within 15 min in LSD trained rats at a compound dose of 0.5 mg/kg; type: functional; in short: as §2
# Rattus norvegicus [7] = experiment: Percentage of animals emitting >80% of lever presses in DOI trained rats at a compound dose of 6.32 uM/Kg; type: functional; in short: as §2
# [8] = biological target: 5-hydroxytryptamine receptor 2A (Homo sapiens, UniProt P28223); experiment: Compound was tested for the displacement of [125I]-DOI from clone human 5-hydroxytryptamine 2A receptor; in short: as §1
# Rattus norvegicus [9] = experiment: Percentage of animals failing to emit 50 lever presses within 15 min in LSD trained rats at a compound dose of 4.0 mg/kg; type: functional; in short: as §3
# Rattus norvegicus [10] = experiment: Percentage of animals emitting >80% of lever presses in LSD trained rats at a compound dose of 6.32 uM/Kg; type: functional; in short: as §2
# Rattus norvegicus [11] = experiment: Percentage of animals emitting >80% of lever presses in […] trained rats at a compound dose of 6.32 uM/Kg; type: functional; in short: as §2
# Rattus norvegicus [12] = experiment: Percentage of animals emitting >80% of lever presses in LSD trained rats at a compound dose of 12.6 uM/Kg; type: functional; in short: as §2
# Rattus norvegicus [13] = experiment: Percentage of animals failing to emit 50 lever presses within 15 min in DOI trained rats at a compound dose of 8 mg/kg; type: functional; in short: as §2
# [14] = biological target: T2, 5-hydroxytryptamine receptor 1A (Rattus norvegicus, UniProt P19327); experiment: Compound was tested for the displacement of [3H]-8-OH- DPAT from rat brain 5-hydroxytryptamine 1A receptor
# T2 sequence (P19327 whole entry): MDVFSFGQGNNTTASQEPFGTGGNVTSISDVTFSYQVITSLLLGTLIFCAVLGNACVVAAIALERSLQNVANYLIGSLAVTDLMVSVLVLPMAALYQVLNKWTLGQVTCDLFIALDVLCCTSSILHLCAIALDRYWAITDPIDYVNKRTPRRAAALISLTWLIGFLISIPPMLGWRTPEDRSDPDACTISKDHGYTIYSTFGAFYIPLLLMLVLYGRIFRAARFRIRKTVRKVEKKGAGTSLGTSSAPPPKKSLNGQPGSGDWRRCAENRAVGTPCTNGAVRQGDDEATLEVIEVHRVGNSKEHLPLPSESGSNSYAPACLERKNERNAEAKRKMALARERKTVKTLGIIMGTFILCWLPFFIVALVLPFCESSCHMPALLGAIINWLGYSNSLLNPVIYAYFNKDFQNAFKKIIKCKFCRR
# In short: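 Pooled rat hippocampal membranes were preincubated at 37 °C. Buffer was 50 mM Tris HCl pH 7.4 with 0.5 mM Na2EDTA, 10 mM MgCl2, 0.1% Na ascorbate and pargyline. 200–400 μg protein was incubated with [3H]-8-OH-DPAT for 15 min at 37 °C, then GF/C filtered and scintillation counted. Nonspecific binding was defined with 10 μM 5-HT. Triplicate tubes.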
# Rattus norvegicus [15] = experiment: Percentage of animals failing to emit 50 lever presses within 15 min in LSD trained rats at a compound dose of 1.0 mg/kg; type: functional; in short: as §2
# Rattus norvegicus [16] = experiment: Percentage of animals failing to emit 50 lever presses within 15 min in DOI trained rats at a compound dose of 2 mg/kg; type: functional; in short: as §2
# Rattus norvegicus [17] = experiment: Percentage of animals failing to emit 50 lever presses within 15 min in LSD trained rats at a compound dose of 8.0 mg/kg; type: functional; in short: as §3
# Rattus norvegicus [18] = experiment: Percentage of animals failing to emit 50 lever presses within 15 min in […] trained rats at a compound dose of 2 mg/kg; type: functional; in short: as §3
# Rattus norvegicus [19] = experiment: Percentage of animals failing to emit 50 lever presses within 15 min in […] trained rats at a compound dose of 8 mg/kg; type: functional; in short: as §3
# Rattus norvegicus [20] = experiment: Percentage of animals emitting >80% of lever presses in LSD trained rats at a compound dose of 3.16 uM/Kg; type: functional; in short: as §2
# Rattus norvegicus [21] = experiment: Percentage of animals emitting >80% of lever presses in LSD trained rats at a compound dose of 1.58 uM/Kg; type: functional; in short: as §2
# Rattus norvegicus [22] = experiment: Percentage of animals failing to emit 50 lever presses within 15 min in LSD trained rats at a compound dose of 2.0 mg/kg; type: functional; in short: as §2
# 5-hydroxytryptamine receptor 2A, sequence (P28223 whole entry): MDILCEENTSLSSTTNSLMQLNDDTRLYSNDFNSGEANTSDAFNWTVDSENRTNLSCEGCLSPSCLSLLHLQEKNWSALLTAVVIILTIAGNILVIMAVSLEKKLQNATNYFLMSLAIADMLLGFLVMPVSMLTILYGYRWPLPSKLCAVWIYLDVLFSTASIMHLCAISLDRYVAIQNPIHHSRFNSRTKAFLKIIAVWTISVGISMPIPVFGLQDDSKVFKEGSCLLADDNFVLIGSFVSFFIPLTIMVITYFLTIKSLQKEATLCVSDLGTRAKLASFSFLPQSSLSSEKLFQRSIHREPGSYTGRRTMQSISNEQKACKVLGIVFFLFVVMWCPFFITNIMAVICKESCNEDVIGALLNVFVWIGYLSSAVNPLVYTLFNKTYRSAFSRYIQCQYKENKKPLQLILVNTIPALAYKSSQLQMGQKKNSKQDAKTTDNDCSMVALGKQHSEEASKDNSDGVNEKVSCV
smiles,measurement,setting,value
CN(C)CCc1c[nH]c2sccc12,Ki,[1],0.102 µM
same,SDL,Rattus norvegicus [2],9%
same,D,Rattus norvegicus [3],50%
same,D,Rattus norvegicus [4],0%
same,SDL,Rattus norvegicus [5],0%
same,D,Rattus norvegicus [6],22%
same,SDL,Rattus norvegicus [7],0%
same,Ki,[8],0.106 µM
same,D,Rattus norvegicus [9],0%
same,SDL,Rattus norvegicus [10],9%
same,SDL,Rattus norvegicus [11],10%
same,SDL,Rattus norvegicus [12],16.7%
same,D,Rattus norvegicus [13],12.5%
same,Ki,[14],0.184 µM
same,D,Rattus norvegicus [15],0%
same,D,Rattus norvegicus [16],0%
same,D,Rattus norvegicus [17],0%
same,D,Rattus norvegicus [18],0%
same,D,Rattus norvegicus [19],0%
same,SDL,Rattus norvegicus [20],7.7%
same,SDL,Rattus norvegicus [21],14%
same,D,Rattus norvegicus [22],0%
